Data published in ChEMBL document CHEMBL1149329, “Synthesis and biological activity of sulfonamide derivatives of epipodophyllotoxin” (J Med Chem, 2004).
“And” between values parts separate entries of the source, which are not always exact repeats. Identical values can stand only once.

Experiments:
[1] = test system: P388; experiment: Antitumor activity against P388 leukemia at dose range of 3.12-50 mg/kg on day 1, activity expressed as maximum tolerated dose; format: functional, Mus musculus
[2] = target: DNA topoisomerase II (Homo sapiens) (UniProt P11388+Q02880); experiment: Inhibition of human DNA Topoisomerase II mediated DNA cleavage through the stabilization of transient DAN/topoisomerase II cleavage complex; format: protein assay
Method in brief: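 Supercoiled pBS DNA (0.1 μg) preincubated 15 min at 30 °C with drug at 50 μM in 50 mM Tris-HCl pH 7.5, 1 mM ATP, 120 mM KCl, 10 mM MgCl2, 0.5 mM DTT, 0.1 mM EDTA, BSA. Two units human topo II added, 30 min at 30 °C. SDS/proteinase K digestion 30 min at 55 °C. 1% agarose gel with ethidium bromide; linear DNA percentage read, mean of three independent experiments.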

[3] = test system: P388; experiment: Evaluated for long-term survivors scored at day 60; 0/6; format: functional, Mus musculus
[4] = test system: P388; experiment: Median survival time of treated animals/median survival time of control animals; format: functional, Mus musculus
[5] = test system: L1210; experiment: Inhibitory concentration required to reduce 50 percent L1210 cell growth; format: functional, cell-based; settings: Mus musculus
Method in brief: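 L1210 cells were grown in RPMI 1640 with 10% fetal calf serum, 2 mM glutamine, antibiotics and 10 mM HEPES (pH 7.4). Cells were exposed to compound for 48 h. MTT was then added for 4 h at 37 °C, and formazan was dissolved in DMSO and read at 540 nm. IC50 is the concentration reducing OD by 50%, from linear regression on the linear part of the curve. Triplicate.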

[6] = test system: L1210; experiment: Percent of L1210 cells in the G2+M phase of the cell cycle at a compound concentration of 0.5 uM; format: functional, Mus musculus
Method in brief: (§1)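 L1210 cells (2.5 × 10⁵ cells/mL) were incubated for 21 h with compound at the stated concentration. Flow cytometry was run on 10⁴ cells per sample, and the percentage of cells in G2+M was recorded.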

[7] = test system: L1210; experiment: Percent of L1210 cells in the G2+M phase of the cell cycle at a compound concentration of 2.5 uM; format: functional, Mus musculus; method in brief: as §1
[8] = test system: L1210; experiment: Percent of L1210 cells in the G2+M phase of the cell cycle at a compound concentration of 0.2 uM; format: functional, Mus musculus; method in brief: as §1
[9] = test system: A549; experiment: […] antiproliferative activity against A549 cell line; format: functional; settings: Homo sapiens
[10] = species: Mus musculus; experiment: Compound was evaluated for long-term survivors scored at day 60; 6/42; format: functional
[11] = test system: K562; experiment: […] antiproliferative activity against K-562 cell line; format: functional; settings: Homo sapiens
[12] = test system: HT-29; experiment: […] antiproliferative activity against HT-29 cell line; format: functional; settings: Homo sapiens
[13] = test system: A549; experiment: Antitumor activity against A549 non small cell carcinoma at dose range of 70-100 mg/kg on day 14, 21, 28; activity expressed as maximum tolerated dose; format: functional, Homo sapiens
Method in brief: (§2)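 A549 human lung tumour cells were implanted orthotopically, 10⁶ cells through the chest wall into the left pleural space of anaesthetised BALB/C nude mice. Once tumours were established, drug was given iv on days 14, 21 and 28 after tumour cell injection. The endpoint was life span, expressed as T/C (%) = median survival time of treated/control × 100. MTD was the dose causing no toxic death and/or no weight loss >20%.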

[14] = test system: NCI-H69; experiment: […] antiproliferative activity against NCI-H69 cell line; format: functional; settings: Homo sapiens
[15] = test system: P388; experiment: Antitumor activity against P388 leukemia at dose range of 6.25-100 mg/kg on day 1, activity expressed as maximum tolerated dose; format: functional, Mus musculus
[16] = test system: SK-N-MC; experiment: […] antiproliferative activity against SK-N-MC cell line; format: functional; settings: Homo sapiens
[17] = test system: A-431; experiment: […] antiproliferative activity against A431 cell line; format: functional; settings: Homo sapiens
[18] = test system: IGROV-1; experiment: […] antiproliferative activity against IGROV1 cell line; format: functional; settings: Homo sapiens
[19] = Median survival time of treated animals/median survival time of control animals; ranges from 122-131; format: functional; method in brief: as §2
[20] = test system: DU-145; experiment: […] antiproliferative activity against DU-145 cell line; format: functional; settings: Homo sapiens
[21] = test system: KB 3-1; experiment: In vitro antiproliferative activity against KB-3-1 cell line; settings: Homo sapiens
[22] = test system: MDA-MB-231; experiment: […] antiproliferative activity against MDA-MB-231 cell line; format: functional; settings: Homo sapiens
[23] = test system: P388; experiment: […] antiproliferative activity against P388 cell line; format: functional; settings: Mus musculus
[24] = test system: L1210; experiment: […] antiproliferative activity against L1210 cell line; format: functional; settings: Mus musculus
[25] = test system: A549; experiment: Antitumor activity against A549 non small cell carcinoma at dose range of 25-100 mg/kg on day 14, 21, 28; activity expressed as maximum tolerated dose; format: functional, Homo sapiens; method in brief: as §2
[26] = test system: L1210; experiment: Percent of L1210 cells in the G2+M phase of the cell cycle at a compound concentration of 0.25 uM; format: functional, Mus musculus; method in brief: as §1
[27] = test system: P388; experiment: Antitumor activity against P388 leukemia at dose range of 12.5-200 mg/kg on day 1, activity expressed as maximum tolerated dose; format: functional, Mus musculus
[28] = test system: L1210; experiment: Percent of L1210 cells in the G2+M phase of the cell cycle at a compound concentration of 50 uM; format: functional, Mus musculus; method in brief: as §1
[29] = test system: A549; experiment: Antitumor activity against A549 non small cell carcinoma at dose range of 6.25-25 mg/kg on day 14, 21, 28; activity expressed as maximum tolerated dose; format: functional, Homo sapiens; method in brief: as §2
[30] = test system: L1210; experiment: Percent of L1210 cells in the G2+M phase of the cell cycle at a compound concentration of 10 uM; format: functional, Mus musculus; method in brief: as §1

Question: Which MTD [1] does the source give for COc1cc([C@@H]2c3cc4c(cc3[C@@H](NS(=O)(=O)c3cccs3)[C@H]3COC(=O)[C@H]23)OCO4)cc(OC)c1O here?
Answer: 12.5

Question: What about the Activity [2] of the same compound?
Answer: 9

Question: And the LTS [3]?
Answer: 0

Question: And the T/C [4]?
Answer: 102%

Question: And the IC50 [5]?
Answer: 170 nM

Question: What about the Effect [6] of the same compound?
Answer: 71%

Question: With COc1cc([C@@H]2c3cc4c(cc3[C@@H](N=[N+]=[N-])[C@H]3COC(=O)[C@H]23)OCO4)cc(OC)c1O as the compound, how does the Effect [7] read?
Answer: 61%

Question: What about the Activity [2] of the same compound?
Answer: 44

Question: And the IC50 [5]?
Answer: 570 nM

Question: With COc1cc([C@@H]2c3cc4c(cc3[C@@H](NS(=O)(=O)c3ccc(N)cc3)[C@H]3COC(=O)[C@H]23)OCO4)cc(OC)c1O as the compound, how does the Effect [8] read?
Answer: 75%

Question: And the Activity [2]?
Answer: 0

Question: What about the IC50 [5] of the same compound?
Answer: 340 nM

Question: Which IC50 [9] does the source give for COc1cc([C@@H]2c3cc4c(cc3[C@@H](O[C@@H]3O[C@@H]5CO[C@@H](C)O[C@H]5[C@H](O)[C@H]3O)[C@H]3COC(=O)[C@H]23)OCO4)cc(OC)c1O [ETOPOSIDE] here?
Answer: 664 nM

Question: What about the LTS [10] of the same compound?
Answer: 6

Question: What about the IC50 [11] of the same compound?
Answer: 522 nM

Question: And the IC50 [12]?
Answer: 2370 nM

Question: What about the MTD [13] of the same compound?
Answer: 70

Question: What about the IC50 [14] of the same compound?
Answer: 1190 nM

Question: And the Effect [7]?
Answer: 80%

Question: And the MTD [15]?
Answer: 100

Question: What about the Activity [2] of the same compound?
Answer: 50

Question: What about the IC50 [16] of the same compound?
Answer: 275 nM

Question: And the IC50 [17]?
Answer: 591 nM

Question: What about the IC50 [18] of the same compound?
Answer: 984 nM

Question: What about the T/C [4] of the same compound?
Answer: 233%

Question: And the T/C [19]?
Answer: 131%

Question: And the IC50 [20]?
Answer: 2370 nM

Question: And the IC50 [21]?
Answer: 566 nM

Question: What about the IC50 [22] of the same compound?
Answer: 600 nM

Question: What about the IC50 [23] of the same compound?
Answer: 29.8 nM

Question: Which results are given for CCCCS(=O)(=O)N[C@@H]1c2cc3c(cc2[C@@H](c2cc(OC)c(O)c(OC)c2)[C@H]2C(=O)OC[C@@H]21)OCO3?
Answer: IC50 [9]: 62.6 nM; IC50 [11]: 139 nM; IC50 [24]: 33.5 nM; Effect [8]: 75%; IC50 [12]: 237 nM; IC50 [14]: 316 nM; MTD [15]: 100; Activity [2]: 10; IC50 [16]: 85.7 nM; IC50 [17]: 142 nM; LTS [3]: 0; IC50 [18]: 61.4 nM; T/C [4]: 161% and 105%; IC50 [5]: 33 nM; IC50 [20]: 304 nM; IC50 [22]: 69.2 nM; MTD [25]: 50; IC50 [23]: 16.1 nM

Question: Which results are given for COc1cc([C@@H]2c3cc4c(cc3[C@@H](NS(=O)(=O)N3CCOCC3)[C@H]3COC(=O)[C@H]23)OCO4)cc(OC)c1O?
Answer: Effect [26]: 76%; Activity [2]: 31; LTS [3]: 0; T/C [4]: 235% and 155%; IC50 [5]: 100 nM; MTD [27]: 200; MTD [25]: 50

Question: With COc1cc([C@@H]2c3cc4c(cc3[C@@H](NS(=O)(=O)CCCN)[C@H]3COC(=O)[C@H]23)OCO4)cc(OC)c1O as the compound, how does the Effect [28] read?
Answer: 75%

Question: What about the Activity [2] of the same compound?
Answer: 45

Question: And the IC50 [5]?
Answer: 2500 nM

Question: What does the source list for COc1cc([C@@H]2c3cc4c(cc3[C@@H](NS(=O)(=O)N(C)C)[C@H]3COC(=O)[C@H]23)OCO4)cc(OC)c1O?
Answer: Effect [26]: 66%; Activity [2]: 44; LTS [3]: 0; T/C [4]: 192% and 133%; IC50 [5]: 37 nM; MTD [27]: 100; MTD [29]: 6.25

Question: With COc1cc([C@@H]2c3cc4c(cc3[C@@H](NS(C)(=O)=O)[C@H]3COC(=O)[C@H]23)OCO4)cc(OC)c1O as the compound, how does the Activity [2] read?
Answer: 50

Question: What about the IC50 [5] of the same compound?
Answer: 70 nM

Question: What about the Effect [6] of the same compound?
Answer: 77%

Question: With COc1cc([C@@H]2c3cc4c(cc3[C@@H](NS(=O)(=O)CCCN=[N+]=[N-])[C@H]3COC(=O)[C@H]23)OCO4)cc(OC)c1O as the compound, how does the Activity [2] read?
Answer: 32

Question: And the IC50 [5]?
Answer: 35 nM

Question: Which Effect [30] does the source give for COc1cc([C@@H]2c3cc4c(cc3[C@@H](NS(=O)(=O)c3sc(NC(C)=O)nc3C)[C@H]3COC(=O)[C@H]23)OCO4)cc(OC)c1O here?
Answer: 68%

Question: What about the Activity [2] of the same compound?
Answer: 7

Question: And the IC50 [5]?
Answer: 3600 nM
